Screening results deposited in PubChem BioAssay by The Scripps Research Institute Molecular Screening Center.
CHRM5 agonist: human M5 muscarinic receptor agonists, primary screen, CHO-K1 cells, Fluo-8 calcium fluorescence; Muscarinic acetylcholine receptor M5 (Homo sapiens), P08912; CHO-K1 hM5 cells; 0% DMSO wells, 100% maximal acetylcholine response; activation, % at 3 µM; 360,000 tested, 0.19% active;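 active = activation above the run's mean over test compounds plus 3 SD, cut at about 23% in these data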;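 note: signal is peak over basal fluorescence ratio across the kinetic read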
CHRM5 antagonist: human M5 muscarinic receptor antagonists, primary screen, CHO cells, Fluo-8 calcium fluorescence. Muscarinic acetylcholine receptor M5 (Homo sapiens), P08912. CHO-hM5 cells, ACh EC80. inhibition, % at 3 µM. 360,000 tested, 0.59% active. AID 624040, 2012;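 active = inhibition above a per-plate cutoff, the mean of that plate's test compounds plus 3 SD, cut at about 27% in these data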;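 note: 0% = acetylcholine EC80 with DMSO and 100% = DMSO without agonist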
M5 PAM: human M5 muscarinic receptor positive allosteric modulators, primary screen, CHO-K1 cells, Fluo-8 calcium fluorescence | Muscarinic acetylcholine receptor M5 (Homo sapiens), P08912 | CHO-K1 hM5, ACh EC20 PAM; 0% = ACh EC20, 100% = ACh EC100 | activation, % at 3 µM | 360,000 tested, 0.3% active;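 active = activation above the run cutoff, the mean activation of all test compounds plus 3 SD, cut at about 18% in these data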
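Probe or stimulus: acetylcholine, EC20 level; Assay system: human M5 receptor in CHO-K1 cells; Schedule: compound preincubation 140 s before EC20 acetylcholine addition; Technique: intracellular calcium via Fluo-8 fluorescence; Dosing: single-point, 3 µM nominal; Read-out basis: percent activation from peak-over-basal fluorescence ratio, scaled EC20-to-EC100 acetylcholine; Repeats: one well per compound, no replicates.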
CHRM4 antagonist: human M4 muscarinic receptor antagonists, primary screen, CHO cells, Fluo-8 calcium fluorescence; 360,000 tested, 0.73% active; CHO-hM4 cells, ACh EC80; Muscarinic acetylcholine receptor M4 (Homo sapiens), P08173; AID 624125, 2012; inhibition, % at 3 µM;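 active = inhibition above its plate's cutoff, the mean inhibition of sample wells plus 3 SD, cut at about 27% in these data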;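 note: 0% = acetylcholine EC80 with DMSO and 100% = DMSO without agonist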
Target sequence (P08173 whole entry, looked up): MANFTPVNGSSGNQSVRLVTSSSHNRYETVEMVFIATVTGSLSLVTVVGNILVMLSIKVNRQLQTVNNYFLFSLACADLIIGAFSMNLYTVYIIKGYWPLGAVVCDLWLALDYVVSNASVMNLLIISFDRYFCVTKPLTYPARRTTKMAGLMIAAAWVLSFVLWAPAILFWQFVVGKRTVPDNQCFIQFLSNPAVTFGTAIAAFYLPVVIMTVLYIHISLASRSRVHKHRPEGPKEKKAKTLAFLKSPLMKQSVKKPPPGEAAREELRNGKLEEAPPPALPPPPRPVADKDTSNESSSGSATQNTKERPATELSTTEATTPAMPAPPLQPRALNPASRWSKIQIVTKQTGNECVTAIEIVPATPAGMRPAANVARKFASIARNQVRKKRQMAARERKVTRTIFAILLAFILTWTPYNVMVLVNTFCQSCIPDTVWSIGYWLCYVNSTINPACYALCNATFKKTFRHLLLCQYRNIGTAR
CHRM4 agonist: human M4 muscarinic receptor agonists, primary screen, CHO-K1 cells, Fluo-8 calcium fluorescence | activation, % at 3 µM | Muscarinic acetylcholine receptor M4 (Homo sapiens), P08173 | CHO-K1 hM4/Gqi5; vehicle 0%, full acetylcholine response 100% | 360,000 tested, 0.14% active;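 active = activation above the run mean over all test wells plus 3 SD, cut at about 32% in these data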;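 note: peak over basal fluorescence ratio per well then scaled between controls; 0% = DMSO wells and 100% = acetylcholine at EC100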
M4 PAM: human M4 muscarinic receptor positive allosteric modulators, primary screen, CHO-K1 cells, Fluo-8 calcium fluorescence; CHO-K1 hM4/Gqi5, ACh EC20; 0% = ACh EC20, 100% = maximal ACh; activation, % at 3 µM; 360,000 tested, 0.4% active; AID 624126, 2012;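 active = activation above its plate's cutoff, the mean activation of sample wells plus 3 SD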
The depositor's hits bear a star; ! = not confirmed by another sample. An excerpt weighted towards active compounds, which were near 1.8% of everything screened.

SMILES	CHRM5 agonist	CHRM5 antagonist	M5 PAM	CHRM4 antagonist	CHRM4 agonist	M4 PAM
O=c1c2ccccc2nc(-c2ccccc2)n1-c1ccncc1	1	-2	-4	8	2	4
O=c1[nH]c(O)c(C=Nc2ccc(Cl)c(C(F)(F)F)c2)c(=O)[nH]1	-25	38*	-34	34*	0	-16
CCOc1ccc(-c2c(C)n(-c3ccc(OCC)cc3)c3[n+]2CCCCC3)cc1	-4	35*	-30	21	12	-37
CCCCn1nnnc1C(C1CC1)N1CCC2(CC1)C(=O)NCN2c1ccccc1 (stereo not drawn)	0	5	-4	-6	6	-7
CCOC(=O)[C@]12Cc3ccc(C)cc3[C@H]1N(C1CCCCC1)C(=O)c1cc(OC)ccc12	18	4	16	21	-2	5
CN1CCC(n2nccc2N)CC1	-1	4	2	1	0	-1
COC(=O)C1=C(c2ccc(F)cc2OCc2ccccc2)C[C@@H]2CC[C@H]1N2C(=O)N1CCC(C)CC1	-9	15	-35	38*	1	-16
CC(C)(C)c1nc(NCc2ccc3c(c2)OCO3)c2nnn(Cc3ccccc3Cl)c2n1	-1	1	-3	-3	1	28*
CCN1/C(=C\C=C\C2=[N+](CC)c3ccccc3C2(C)C)C(C)(C)c2ccccc21	302*	94*	-52	92*	252*	-20
C[C@]12CC[C@@H](O)C[C@@H]1CC[C@@H]1[C@@H]2CC[C@]2(C)C(=O)[C@H](O)C[C@@H]12	2	1	-4	0	2	0
CC(=O)c1cn(Cc2ccccc2F)c2ccccc12	5	27	-14	3	12	-13
C[n+]1ccc(-c2cc[n+](C)cc2)cc1	61*!	-3	-1	0	0	2
Clc1ccc(OCC#CCN2CCCCCC2)cc1	-15	35*	-30	33*	0	-23
O=C1NC(=O)N(Cc2ccc(F)cc2)C(=O)/C1=C\c1ccoc1	25*	12	-13	-10	7	0
C[C@]12CC[C@H](OS(=O)(=O)O)CC1=CC[C@@H]1[C@@H]2CC[C@]2(C)C(=O)CC[C@@H]12	0	3	-3	71*!	0	-1
CC(C)c1ccccc1OCC(=O)N1CCCN(C)CC1	-6	6	-9	-2	1	-5
CN1CCCC1C(O)(c1ccccc1)c1ccccc1 (stereo not drawn)	-6	7	-20	1	1	-3
COc1ccc(-n2c(-c3ccccc3[N+](=O)[O-])nc3ccccc3c2=O)cc1	-6	9	-8	-5	1	-3
O=C1CN=C(c2cc([N+](=O)[O-])ccc2Cl)c2cc([N+](=O)[O-])ccc2N1	1	3	4	-3	1	14*
C(#CCN1CCCCC1)CN1CCCCC1	1	1	-6	2	1	-4
Cc1cc(-c2ccccc2)cc(-c2ccccc2)[n+]1CCc1ccccc1	-9	18	-28	38*	2	-7
COC(=O)C1=C(c2c(C)noc2C)C[C@@H]2CC[C@H]1N2C(=O)N1CCC(O)(c2ccc(Cl)cc2)CC1	4	4	3	-7	4	0
CCN1/C(=C/C=C/C2=[N+](CC)c3ccccc3C2(C)C)C(C)(C)c2ccccc21	501*	97*	-24	95*	365*	-14
CS(=O)(=O)c1ccc(C2=C(CNC(=O)c3nccs3)[C@H]3CC[C@@H](C2)N3CCOc2ccccc2)cc1	-3	13	-13	49*	2	-14
O=C(CCC(=O)N1C[C@H]2C[C@@H](C1)c1cccc(=O)n1C2)NCc1ccccc1	2	9	-1	5	1	3
SMILES	CHRM5 agonist	CHRM5 antagonist	M5 PAM	CHRM4 antagonist	CHRM4 agonist	M4 PAM
c1ccc(C(OCCN2CCN(c3ncccn3)CC2)c2ccccc2)cc1	-16	23	-21	-4	3	-6
c1ccc(C2(N3CCCCC3)CCCCC2)cc1	-6	5	-16	-4	1	-10
CCC[N+]12CCC(CC1)C(C(O)(c1ccccc1)c1ccccc1)C2 (stereo not drawn)	-18	28*	-34	10	0	-54
COc1ccccc1CCNC1C2CC3CC(C2)CC1C3 (stereo not drawn)	-8	8	-7	32*	1	-14
N#CC(CCN1CCOCC1)(c1ccccc1)c1ccccc1	-12	28*	-15	14	1	-7
CC(C)(C)c1cc(OC(=O)Cc2ccccc2)ccc1O	0	-5	19*	-3	-1	-4
CC(=O)O[C@H]1CC[C@@]2(C)[C@H](C1)C(=O)C[C@H]1[C@@H]3CC[C@@H]4[C@@H](CN5C[C@@H](C)CC[C@H]5[C@@]4(C)O)[C@@H]3C[C@@H]12	-7	10	-6	65*	0	-15
OC(Cc1ccccc1)(c1ccccc1)C1CN2CCC1CC2 (stereo not drawn)	-8	90*	-20	85*	1	-24
O=C(Nc1ccc(F)cc1)c1c(O)c2c(n(Cc3ccccc3)c1=O)CCCC2	-1	-7	-3	14	2	21*
COC(=O)C1=C(c2ccc(F)cc2OCc2ccccc2)C[C@@H]2CC[C@H]1N2C(=O)NCCc1ccc(F)cc1	-1	12	-2	3	4	-8
Clc1ccccc1CNC1CN2CCC1CC2 (stereo not drawn)	-8	32*	-18	17	0	-10
CN1CCN(C(=O)COc2ccc(S(=O)(=O)NC3CCCCC3)cc2Cl)CC1	2	-19	21*	-3	1	4
CC12CCC(=O)C=C1C=CC1C2CCC2(C)C(O)CCC12 (stereo not drawn)	-1	14	-5	8	3	11
Cc1cc(OC(C)C(=O)NCc2ccncc2)c2c3c(c(=O)oc2c1)CCC3 (stereo not drawn)	-7	23	-5	1	0	7
CC(C)(C)c1ccc(C(=O)C2CCCN(Cc3ccon3)C2)cc1 (stereo not drawn)	0	-3	-1	-2	4	-6
Cc1ccc(S(=O)(=O)c2nc(-c3ccccc3Cl)oc2N(C)C2CCN(C)CC2)cc1	-5	5	-6	11	7	-5
N#CC1=C(N)Oc2c(c(=O)oc3ccccc23)C1c1cccnc1 (stereo not drawn)	-3	-11	20*	0	-1	13
